Rows were chosen to be rich in hits. Some 1.9% of all compounds tested hit in one or more screens of this group.
UHRF1 binding = UHRF1 methylated DNA binding inhibitors, primary screen, counter-screen for MBD2 inhibitor project, biochemical, TR-FRET, human UHRF1, single concentration; E3 ubiquitin-protein ligase UHRF1 (Homo sapiens), Q96T88; UHRF1 binding to methylated oligo; inhibition, % at 4.4 µM; 370,000 compounds, 0.75% hits; in the data active = inhibition above about 21%;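 also: UHRF1 SRA domain binding a hemimethylated CpG hairpin DNA probe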
Target sequence (Q96T88 whole entry, looked up, the tested form may be a part): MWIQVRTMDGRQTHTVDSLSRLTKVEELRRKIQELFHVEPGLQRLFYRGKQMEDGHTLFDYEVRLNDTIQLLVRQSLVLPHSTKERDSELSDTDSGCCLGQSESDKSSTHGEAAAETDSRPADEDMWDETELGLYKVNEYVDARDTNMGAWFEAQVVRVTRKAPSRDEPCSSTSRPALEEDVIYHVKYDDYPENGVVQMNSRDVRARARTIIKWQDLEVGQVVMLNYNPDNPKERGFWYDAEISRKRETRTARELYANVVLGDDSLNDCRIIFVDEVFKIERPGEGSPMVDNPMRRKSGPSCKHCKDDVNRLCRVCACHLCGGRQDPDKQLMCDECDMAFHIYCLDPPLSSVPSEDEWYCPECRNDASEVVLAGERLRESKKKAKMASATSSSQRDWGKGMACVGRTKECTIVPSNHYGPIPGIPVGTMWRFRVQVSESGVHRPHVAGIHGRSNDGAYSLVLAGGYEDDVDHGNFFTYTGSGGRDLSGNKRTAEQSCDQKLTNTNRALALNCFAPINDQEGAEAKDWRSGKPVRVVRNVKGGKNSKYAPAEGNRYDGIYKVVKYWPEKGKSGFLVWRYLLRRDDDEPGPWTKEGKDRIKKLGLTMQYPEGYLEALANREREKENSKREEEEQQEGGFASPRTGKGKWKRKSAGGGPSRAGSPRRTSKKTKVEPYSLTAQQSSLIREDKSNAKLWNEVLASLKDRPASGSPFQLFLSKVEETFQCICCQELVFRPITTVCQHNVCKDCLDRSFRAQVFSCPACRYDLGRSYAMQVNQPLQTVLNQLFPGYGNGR
Rin1 Abl inh = inhibitors of Rin1-Abl protein binding, primary screen, biochemical, TR-FRET. Tyrosine-protein kinase ABL1 (Homo sapiens) + Ras and Rab interactor 1 (Homo sapiens), …. inhibition, % at 7.35 µM. AID 588664, 2011. 360,000 compounds, 0.4% hits; in the data active = inhibition above about 5%, passing the limit was not always enough
TDP2 absorb = human TDP2 enzyme inhibitors, primary screen, biochemical, epi absorbance, recombinant enzyme; 370,000 compounds, 0.34% hits; inhibition, % at 12.8 µM; T5PNP hydrolysis, p-nitrophenol absorbance 415 nm; Tyrosyl-DNA phosphodiesterase 2 (Homo sapiens), O95551;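 active = inhibition above the mean of all tested compounds plus 3 SD, set per campaign, cut at about 25% in these data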
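Read-out basis: percent inhibition. System: recombinant human TDP2. Buffer or medium: Mg2+-containing Tris-HCl buffer, pH 7.5. Repeats: single replicate. Timing: reaction 2 h, 37 °C. Benchmarks: high control without enzyme, low control DMSO plus TDP2. Probe or stimulus: 5 mM T5PNP. Doses: 12.8 µM only. Measured by: epi absorbance of p-nitrophenol freed from T5PNP by hydrolysis.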
MBD2 DNA inh = inhibitors of MBD2 binding to methylated DNA, primary screen, biochemical, TR-FRET, DNA-binding domain, human; Methyl-CpG-binding domain protein 2 (Homo sapiens), Q9UBB5; MBD2 binding to methylated oligonucleotide; AID 686964, 2013; 370,000 compounds, 0.31% hits; inhibition, % at 4.4 µM; in the data active = inhibition above about 13%
LEDGF integ inh = blockers of LEDGF/p75-dependent integrase strand transfer – biochemical, TR-FRET, high throughput, primary screen. 370,000 compounds, 0.64% hits. inhibition, % at 3.7 µM. AID 743269, 2014. TR-FRET IN-LEDGF/p75 DNA integration, Eu/Cy5. HIV-1 integrase (with human LEDGF/p75);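 active = inhibition above the screen-wide mean plus 3 SD, cut at about 13% in these data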;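 also: signal is the Cy5 over europium emission ratio at 671 and 618 nm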
Hits are given with their value.

Results for COc1ccc(NC(=O)CCN2CCN(S(=O)(=O)c3ccc(C(C)C)cc3)CC2)cc1 ?
UHRF1 binding: inactive; Rin1 Abl inh: inactive; TDP2 absorb: inactive; MBD2 DNA inh: inactive; LEDGF integ inh: inactive

What do the screens show for `COc1ccc(Cl)cc1Cn1c(C)c(C(=O)NCc2ccc3c(c2)OCCO3)sc1=O`?
UHRF1 binding: 43; Rin1 Abl inh: inactive; TDP2 absorb: inactive; MBD2 DNA inh: inactive; LEDGF integ inh: inactive

How did Cc1cc(N/C(=C\C(=O)c2ccccc2)c2ccccc2)ccc1Br do in these assays?
UHRF1 binding: inactive; TDP2 absorb: inactive; MBD2 DNA inh: inactive; LEDGF integ inh: inactive

Results for COC(=O)[C@H](CC(C)C)N1Cc2nnn(Cc3ccccc3)c2-c2cc(F)ccc2S1(=O)=O ?
UHRF1 binding: inactive; TDP2 absorb: inactive; MBD2 DNA inh: inactive; LEDGF integ inh: inactive

How did CCC(Sc1nc2cc(OC)c(OC)cc2c(=O)n1Cc1ccc(OC)cc1)C(=O)NCCOC (configuration not stated) do in these assays?
UHRF1 binding: 23.3; Rin1 Abl inh: inactive; TDP2 absorb: inactive; MBD2 DNA inh: inactive; LEDGF integ inh: inactive

What do the screens show for `O=C1/C(=C/c2cccs2)CCC/C1=C\c1cccs1`?
UHRF1 binding: inactive; Rin1 Abl inh: inactive; TDP2 absorb: inactive; MBD2 DNA inh: inactive; LEDGF integ inh: 19.8

Results for COc1nc(-c2cccs2)cc(-c2ccc(C)cc2)c1C#N ?
UHRF1 binding: 22.1; Rin1 Abl inh: inactive; TDP2 absorb: inactive; MBD2 DNA inh: inactive; LEDGF integ inh: inactive

Results for CS(=O)(=O)N(CC(=O)N1CCOCC1)c1cccc(F)c1 ?
UHRF1 binding: inactive; Rin1 Abl inh: inactive; TDP2 absorb: inactive; MBD2 DNA inh: inactive; LEDGF integ inh: inactive

How did CC(=O)Nc1ccc2c(c1)C(=O)N(C)[C@H]1CC[C@H](CC(=O)NCc3ccc(F)cc3)O[C@@H]1CO2 do in these assays?
UHRF1 binding: inactive; TDP2 absorb: inactive; MBD2 DNA inh: inactive; LEDGF integ inh: inactive

What do the screens show for `Cc1ccc(S(=O)(=O)NCCNC(=O)C2CCCNC2=O)cc1` (configuration not stated)?
UHRF1 binding: 21; Rin1 Abl inh: inactive; TDP2 absorb: inactive; MBD2 DNA inh: inactive; LEDGF integ inh: inactive

What do the screens show for `COc1ccc2c(c1C(=O)/C=C/c1ccccc1)OC(C)(C)C=C2`?
UHRF1 binding: inactive; TDP2 absorb: inactive; MBD2 DNA inh: inactive; LEDGF integ inh: inactive

What do the screens show for `O=C(OC12CCCN(C1)/C(=C/c1ccncc1)C2)c1ccc(F)cc1` (configuration not stated)?
UHRF1 binding: inactive; TDP2 absorb: inactive; MBD2 DNA inh: inactive; LEDGF integ inh: inactive

How did Cc1cc(Cl)c(OCCOCCN2CCC(C)CC2)c(Br)c1 do in these assays?
UHRF1 binding: inactive; Rin1 Abl inh: inactive; TDP2 absorb: inactive; MBD2 DNA inh: inactive; LEDGF integ inh: inactive

How did COc1ccc(/C=C/c2c([N+](=O)[O-])c(=O)n(C)c(=O)n2C)cc1OC do in these assays?
UHRF1 binding: inactive; Rin1 Abl inh: inactive; TDP2 absorb: inactive; MBD2 DNA inh: inactive; LEDGF integ inh: inactive

How did CC(C)C[C@@H](CNCC(=O)[C@H](C)NC(=O)c1[nH]cnc1C(=O)N[C@@H](C)CN)NC(=O)c1nc[nH]c1C(=O)N[C@@H](C)C(=O)O do in these assays?
UHRF1 binding: 22; Rin1 Abl inh: inactive; TDP2 absorb: inactive; MBD2 DNA inh: inactive; LEDGF integ inh: inactive

What do the screens show for `Nc1cc(-c2cccc([N+](=O)[O-])c2)[nH]n1`?
UHRF1 binding: inactive; Rin1 Abl inh: inactive; TDP2 absorb: inactive; MBD2 DNA inh: inactive; LEDGF integ inh: inactive

Results for O=C(/C=C/c1cccc(F)c1)NNC(=O)c1ccncc1 ?
UHRF1 binding: inactive; Rin1 Abl inh: inactive; TDP2 absorb: inactive; MBD2 DNA inh: inactive; LEDGF integ inh: inactive

How did O=C(c1ccccc1)N1CCN(Cc2ccccc2)CC1 do in these assays?
UHRF1 binding: inactive; Rin1 Abl inh: inactive; TDP2 absorb: inactive; MBD2 DNA inh: inactive; LEDGF integ inh: inactive

How did CNC(=O)c1sc(-c2ccccc2)nc1C do in these assays?
UHRF1 binding: 33; Rin1 Abl inh: inactive; TDP2 absorb: inactive; MBD2 DNA inh: inactive; LEDGF integ inh: inactive

Bioassay records deposited in PubChem BioAssay by The Scripps Research Institute Molecular Screening Center.
